One test relates to Streptococcus pyogenes. Put plainly: Antibacterial activity against Streptococcus pyogenes ATCC 700294 after 20 to 22 hrs by broth microdilution method. The test is classed as functional. Particulars: M1 GAS. In outline: (§1)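 CLSI broth microdilution MIC. Twofold compound dilutions spanned 128-0.5 µg/mL, with azithromycin as comparator. Streptococci were grown on Columbia agar with 5% sheep blood, and their broth used 5% horse serum instead of lysed blood. H. influenzae was grown on Mueller-Hinton chocolate agar and staphylococci on Mueller-Hinton agar. Direct colony suspension gave 5x10⁴ CFU/well. Plates were read visually after 20-22 h at 37°C in ambient air.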

The subject of another test is Streptococcus pneumoniae. Put plainly: Antibacterial activity against Streptococcus pneumoniae ATCC 49619 after 20 to 22 hrs by broth microdilution method. The test is classed as functional. In outline: as §1
A general note: Dilution methods test growth across graded concentrations, often in twofold steps.

A further test deals with Haemophilus influenzae. Put plainly: Antibacterial activity against Haemophilus influenzae ATCC 49247 after 20 to 22 hrs by broth microdilution method. The class given is functional. In outline: as §1
The next test deals with Staphylococcus aureus. Put plainly: Antibacterial activity against Staphylococcus aureus ATCC 29213 after 20 to 22 hrs by broth microdilution method. The class given is functional. In outline: as §1
The next test concerns HepG2. The experiment in a line: Cytotoxicity against human HepG2 cells assessed as NADH level after overnight incubation by MTS assay. The test is classed as cell-based. The essentials:
(§2)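 Cells were maintained in RPMI 1640 with 10% FBS at 37°C under 5% CO₂. Compounds were twofold serially diluted across 100-0.2 µM, and 5x10⁴ cells/well were added and incubated overnight at 37°C, 5% CO₂. MTS reagent was then added for 1 h under the same conditions, and absorbance was read at 490 nm.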

For the next test, the system named is Moraxella catarrhalis. Put plainly: Antibacterial activity against Moraxella catarrhalis ATCC 23246 after 20 to 22 hrs by broth microdilution method. The test is classed as functional. In outline: as §1
In another test the test system is Jurkat. Put plainly: Cytotoxicity against human Jurkat T cells assessed as NADH level after overnight incubation by MTS assay. The class given is cell-based. In outline:
as §2
(Formazan colour is commonly taken as a measure of viable cells.)

The next test has as its system Escherichia coli. The experiment in a line: Antibacterial activity against Escherichia coli ATCC 25922 after 20 to 22 hrs by broth microdilution method. The test is classed as functional. In outline: as §1

In brackets after ≈: the same amount, converted by molar mass. Some results are limits rather than exact numbers.

In the case of `O=c1c2ccccc2oc2cccc(O)c12`, the MIC against Streptococcus pyogenes was greater than 128 µg/mL; against Streptococcus pneumoniae, greater than 128 µg/mL; in the test with Haemophilus influenzae it was greater than 128 µg/mL; against Staphylococcus aureus it was greater than 128 µg/mL; with Moraxella catarrhalis it was 128 µg/mL (≈ 603 µM); against Escherichia coli it was greater than 128 µg/mL. The IC50 in the test on HepG2 and with Jurkat was greater than 100 µM each time.
Regarding `CC(=O)Oc1cc(OC(C)=O)c2c(=O)c3cccc(OC(C)=O)c3oc2c1`, the MIC against Streptococcus pyogenes, in the test on Streptococcus pneumoniae, with Haemophilus influenzae, with Staphylococcus aureus, with Moraxella catarrhalis and against Escherichia coli was greater than 128 µg/mL throughout. The IC50 in the test with HepG2 was greater than 100 µM; in the test on Jurkat it was 92 µM.
For the molecule `CC(=O)Oc1ccc2c(=O)c3c(OC(C)=O)cc(OC(C)=O)cc3oc2c1`, the MIC in the test on Streptococcus pyogenes is greater than 128 µg/mL; in the test on Streptococcus pneumoniae it was greater than 128 µg/mL; in the test on Haemophilus influenzae, 128 µg/mL (≈ 346 µM); in the test with Staphylococcus aureus, 64 µg/mL (≈ 173 µM); against Moraxella catarrhalis, 4 µg/mL (≈ 10.8 µM); in the test on Escherichia coli, greater than 128 µg/mL. Moreover, the IC50 with HepG2 and in the test with Jurkat was greater than 100 µM in each case.
Regarding `CC(=O)Oc1cc(OC(C)=O)c2c(=O)c3c(OC(C)=O)cccc3oc2c1`, the MIC was greater than 128 µg/mL in the test with Streptococcus pyogenes; greater than 128 µg/mL in the test on Streptococcus pneumoniae; greater than 128 µg/mL against Haemophilus influenzae; 128 µg/mL (≈ 346 µM) against Staphylococcus aureus; 128 µg/mL (≈ 346 µM) in the test with Moraxella catarrhalis; greater than 128 µg/mL in the test with Escherichia coli. Moreover, the IC50 with HepG2 turned out to be 93 µM; in the test with Jurkat it was 62 µM.
Turning to `O=c1c2ccccc2sc2cc(O)cc(O)c12`, the MIC with Streptococcus pyogenes is greater than 128 µg/mL; in the test on Streptococcus pneumoniae, greater than 128 µg/mL; in the test on Haemophilus influenzae it was 16 µg/mL (≈ 65.5 µM); against Staphylococcus aureus, 16 µg/mL (≈ 65.5 µM); against Moraxella catarrhalis it was 8 µg/mL (≈ 32.8 µM); in the test on Escherichia coli it was greater than 128 µg/mL. The IC50 with HepG2 and with Jurkat was greater than 100 µM throughout.
For the molecule `CC(=O)Oc1cc(OC(C)=O)c2c(=O)c3ccccc3sc2c1`, the MIC is greater than 128 µg/mL in the test with Streptococcus pyogenes; greater than 128 µg/mL in the test with Streptococcus pneumoniae; greater than 128 µg/mL in the test with Haemophilus influenzae; greater than 128 µg/mL in the test with Staphylococcus aureus; 64 µg/mL (≈ 195 µM) in the test with Moraxella catarrhalis; greater than 128 µg/mL with Escherichia coli. In addition, the IC50 in the test on HepG2 and with Jurkat was greater than 100 µM each time.
Turning to `O=c1c2cc(O)ccc2oc2cc(O)cc(O)c12`, the MIC against Streptococcus pyogenes is greater than 128 µg/mL; in the test with Streptococcus pneumoniae, greater than 128 µg/mL; against Haemophilus influenzae it was greater than 128 µg/mL; against Staphylococcus aureus, 128 µg/mL (≈ 524 µM); against Moraxella catarrhalis it was 128 µg/mL (≈ 524 µM); in the test with Escherichia coli, greater than 128 µg/mL. The IC50 in the test with HepG2 and with Jurkat was greater than 100 µM throughout.
For `O=c1c2cccc(O)c2oc2cc(O)cc(O)c12`, the MIC with Streptococcus pyogenes was greater than 128 µg/mL; against Streptococcus pneumoniae, greater than 128 µg/mL; in the test with Haemophilus influenzae, greater than 128 µg/mL; against Staphylococcus aureus, greater than 128 µg/mL; in the test on Moraxella catarrhalis it was 16 µg/mL (≈ 65.5 µM); against Escherichia coli, greater than 128 µg/mL. Further, the IC50 with HepG2 and with Jurkat was greater than 100 µM throughout.
On to `O=c1c2ccccc2oc2cc(O)cc(O)c12`, for which the MIC was greater than 128 µg/mL against Streptococcus pyogenes; greater than 128 µg/mL against Streptococcus pneumoniae; 64 µg/mL (≈ 280 µM) with Haemophilus influenzae; 64 µg/mL (≈ 280 µM) against Staphylococcus aureus; 16 µg/mL (≈ 70.1 µM) in the test on Moraxella catarrhalis; greater than 128 µg/mL with Escherichia coli. For the same molecule, the IC50 in the test with HepG2 and in the test on Jurkat was greater than 100 µM each time.
`CC(=O)Oc1cccc2oc3ccccc3c(=O)c12`: the MIC was greater than 128 µg/mL in the test on Streptococcus pyogenes; greater than 128 µg/mL against Streptococcus pneumoniae; greater than 128 µg/mL against Haemophilus influenzae; greater than 128 µg/mL with Staphylococcus aureus; 128 µg/mL (≈ 503 µM) in the test on Moraxella catarrhalis; greater than 128 µg/mL against Escherichia coli. Further, the IC50 was greater than 100 µM in the test with HepG2 and 78 µM with Jurkat.
As for `O=c1c2ccc(O)cc2oc2cccc(O)c12`, the MIC with Streptococcus pyogenes is greater than 128 µg/mL; against Streptococcus pneumoniae, greater than 128 µg/mL; against Haemophilus influenzae, greater than 128 µg/mL; in the test on Staphylococcus aureus, 32 µg/mL (≈ 140 µM); in the test on Moraxella catarrhalis, 8 µg/mL (≈ 35.1 µM); in the test on Escherichia coli it was greater than 128 µg/mL. Further, the IC50 in the test with HepG2 is 93 µM; in the test on Jurkat, 75 µM.
For `CC(=O)Oc1cc(OC(C)=O)c2c(=O)c3ccccc3oc2c1`, the MIC is greater than 128 µg/mL against Streptococcus pyogenes; greater than 128 µg/mL in the test on Streptococcus pneumoniae; 128 µg/mL (≈ 410 µM) in the test with Haemophilus influenzae; 128 µg/mL (≈ 410 µM) with Staphylococcus aureus; 32 µg/mL (≈ 102 µM) against Moraxella catarrhalis; greater than 128 µg/mL with Escherichia coli. In addition, the IC50 in the test on HepG2 and in the test on Jurkat was greater than 100 µM each time.
As for `O=c1c2ccc(O)cc2oc2cc(O)cc(O)c12`, the MIC was greater than 128 µg/mL in the test with Streptococcus pyogenes; greater than 128 µg/mL in the test on Streptococcus pneumoniae; 32 µg/mL (≈ 131 µM) against Haemophilus influenzae; 64 µg/mL (≈ 262 µM) in the test on Staphylococcus aureus; 2 µg/mL (≈ 8.19 µM) against Moraxella catarrhalis; greater than 128 µg/mL in the test with Escherichia coli. Besides, the IC50 with HepG2 and in the test on Jurkat was greater than 100 µM each time.
For the molecule `CC(=O)Oc1cc(OC(C)=O)c2c(=O)c3cc(OC(C)=O)ccc3oc2c1`, the MIC in the test with Streptococcus pyogenes, against Streptococcus pneumoniae, against Haemophilus influenzae, with Staphylococcus aureus, in the test with Moraxella catarrhalis and in the test with Escherichia coli was greater than 128 µg/mL throughout. In addition, the IC50 in the test with HepG2 and with Jurkat was greater than 100 µM throughout.
Regarding `O=c1c2c(O)cccc2oc2cc(O)cc(O)c12`, the MIC was greater than 128 µg/mL with Streptococcus pyogenes; 128 µg/mL (≈ 524 µM) against Streptococcus pneumoniae; 16 µg/mL (≈ 65.5 µM) in the test on Haemophilus influenzae; 8 µg/mL (≈ 32.8 µM) in the test on Staphylococcus aureus; 8 µg/mL (≈ 32.8 µM) with Moraxella catarrhalis; greater than 128 µg/mL against Escherichia coli. Moreover, the IC50 in the test on HepG2 is 90 µM; in the test with Jurkat, 83 µM.
As to `CC(=O)Oc1ccc2c(=O)c3c(OC(C)=O)cccc3oc2c1`, the MIC against Streptococcus pyogenes was greater than 128 µg/mL; against Streptococcus pneumoniae, greater than 128 µg/mL; in the test on Haemophilus influenzae it was 128 µg/mL (≈ 410 µM); in the test with Staphylococcus aureus, 64 µg/mL (≈ 205 µM); against Moraxella catarrhalis, 16 µg/mL (≈ 51.2 µM); in the test with Escherichia coli it was greater than 128 µg/mL. Moreover, the values for the IC50 with HepG2 and with Jurkat were 90 µM and greater than 100 µM, respectively.
Consider `CC[C@H]1OC(=O)[C@H](C)[C@@H](O[C@H]2C[C@@](C)(OC)[C@@H](O)[C@H](C)O2)[C@H](C)[C@@H](O[C@@H]2O[C@H](C)C[C@H](N(C)C)[C@H]2O)[C@](C)(O)C[C@@H](C)CN(C)[C@H](C)[C@@H](O)[C@]1(C)O` [AZITHROMYCIN], for which the MIC with Streptococcus pyogenes is less than 0.125 µg/mL; with Streptococcus pneumoniae, less than 0.125 µg/mL; with Haemophilus influenzae it was 1 µg/mL (≈ 1.34 µM); in the test with Staphylococcus aureus, 1 µg/mL (≈ 1.34 µM); in the test with Moraxella catarrhalis it was less than 0.125 µg/mL; against Escherichia coli, 2 µg/mL (≈ 2.67 µM).

One may read the IC50 as the concentration that inhibits the measured activity by half.
